Reference: ChEMBL document CHEMBL1122658, “Amnesia-reversal activity of a series of N-[(disubstituted-amino)alkyl] -2-oxo-1-pyrrolidineacetamides, including pramiracetam” (1984)

Tests used:
Format in all cases: functional
Details in all cases: route intraperitoneal
Mus musculus [1] = experiment: Ability to reverse electroconvulsive shock (ECS) induced amnesia in mice, after administering intraperitoneally, at a dose of 80.0 mg/kg
Outline: (§1)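 Male CF-1 mice (20-25 g), five groups of 20, trained in one trial on step-through inhibitory avoidance (darkened chamber). ECS given 2 h after training. Test drug or vehicle placebo injected ip 2 h after ECS, 1 h before retention test. Entry into box within 60 s scored as amnesia. % reversal = (drug − base-line ECS+placebo)/(ceiling no-ECS+placebo − base-line) ×100.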

Mus musculus [2] = experiment: Ability to reverse electroconvulsive shock induced amnesia in mice, after administering intraperitoneally at a dose of 20.0 mg/kg; outline: as §1
Mus musculus [3] = experiment: Ability to reverse electroconvulsive shock induced amnesia in mice, after administering intraperitoneally at a dose of 5 mg/kg; outline: as §1
Mus musculus [4] = experiment: Ability to reverse electroconvulsive shock induced amnesia in mice, after administering intraperitoneally at a dose of 2.5 mg/kg; outline: as §1
Mus musculus [5] = experiment: Ability to reverse electroconvulsive shock (ECS) induced amnesia in mice, after administering intraperitoneally, at a dose of 0.63 mg/kg; outline: as §1
Mus musculus [6] = experiment: Ability to reverse electroconvulsive shock induced amnesia in mice, after administering intraperitoneally at a dose of 1.25 mg/kg; outline: as §1
Mus musculus [7] = experiment: Ability to reverse electroconvulsive shock (ECS) induced amnesia in mice, after administering intraperitoneally, at a dose of 80 mg/kg; outline: as §1
Mus musculus [8] = experiment: Ability to reverse electroconvulsive shock (ECS) induced amnesia in mice, after administering intraperitoneally, at a dose of 5 mg/kg; outline: as §1
Mus musculus [9] = experiment: Ability to reverse electroconvulsive shock induced amnesia in mice, after administering intraperitoneally at a dose of 20 mg/kg; outline: as §1
Mus musculus [10] = experiment: Ability to reverse electroconvulsive shock (ECS) induced amnesia in mice, after administering intraperitoneally, at a dose of 0.31 mg/kg; outline: as §1
Mus musculus [11] = experiment: Ability to reverse electroconvulsive shock (ECS) induced amnesia in mice, after administering intraperitoneally, at a dose of 160 mg/kg; outline: as §1

SMILES	Amnesia reversal (Mus musculus [1])	Amnesia reversal (Mus musculus [2])	Amnesia reversal (Mus musculus [3])	Amnesia reversal (Mus musculus [4])	Amnesia reversal (Mus musculus [5])	Amnesia reversal (Mus musculus [6])	Amnesia reversal (Mus musculus [7])	Amnesia reversal (Mus musculus [8])	Amnesia reversal (Mus musculus [9])	Amnesia reversal (Mus musculus [10])	Amnesia reversal (Mus musculus [11])
CN(C)CCCNC(=O)CN1CCCC1=O	46%	46%	31%								
CC(C)N(CCCNC(=O)CN1CC(c2ccccc2)CC1=O)C(C)C (stereo not given)	27%	55%	82%	45%	9%	0%					
CC1CCCC(C)N1CCCNC(=O)CN1CC(c2ccccc2)CC1=O (stereo not given)							50%	0%	0%		
CCN(CC)CCNC(=O)CN1CC(c2ccccc2)CC1=O (stereo not given)	8%	0%	42%	27%	0%	0%					
CN(C)CCCN1c2ccccc2Sc2ccc(Cl)cc21 [CHLORPROMAZINE]			0%	0%	20%	10%				15%	
CC(CNC(=O)CN1CCCC1=O)N1CCCCC1 (stereo not given)							0%	0%	0%		
CC(C)N(CCCNC(=O)CN1CCCC1=O)C(C)C	30%	20%	30%	0%	0%	9%					
CC(C)N(CCCCNC(=O)CN1CCCC1=O)C(C)C	15%	31%	31%	8%	0%	8%					
CC(C(=O)NCCCN1C(C)CCCC1C)N1CCCC1=O (stereo not given)		50%	8%				23%				30%
CC1CCC(=O)N1CC(=O)NCCCN(C(C)C)C(C)C (stereo not given)							30%	40%	0%		20%
CCC1CCCC(CC)N1CCCNC(=O)CN1CCCC1=O (stereo not given)	17%	42%		0%		0%		42%			
C=C(C)[C@@H]1[C@H]2OC(=O)[C@@H]1[C@]1(O)C[C@H]3OC34C(=O)O[C@H]2[C@@]41C.CC(C)(O)[C@@H]1[C@H]2OC(=O)[C@@H]1[C@]1(O)C[C@H]3OC34C(=O)O[C@H]2[C@@]41C (stereo not given in full) [PICROTOXIN]			5%	5%	5%	5%				5%	
CCC1CCC(=O)N1CC(=O)NCCN1C(C)CCCC1C (stereo not given)							27%	27%	40%		
C1CCc2nnnn2CC1.O=C(O)c1cccnc1			0%				9%		0%		
CC(CNC(=O)CN1C(=O)CCC1C)N1CCCCC1 (stereo not given)							45%	18%	36%		
NC(=O)CN1CC(c2ccccc2)CC1=O (stereo not given)	0%	0%	15%	0%	0%	0%					
CC1CC(C)N(CCCNC(=O)CN2CCCC2=O)C(C)(C)C1 (stereo not given)							45%	9%	18%		
C[C@@H]1CCC[C@H](C)N1CCNC(=O)CN1CCCC1=O	10%	70%	70%	50%	10%	20%					
CC(C(=O)NCCN1C(C)CCCC1C)N1CCCC1=O (stereo not given)							61%	17%	42%		

SMILES	Amnesia reversal (Mus musculus [1])	Amnesia reversal (Mus musculus [2])	Amnesia reversal (Mus musculus [3])	Amnesia reversal (Mus musculus [4])	Amnesia reversal (Mus musculus [5])	Amnesia reversal (Mus musculus [6])	Amnesia reversal (Mus musculus [7])	Amnesia reversal (Mus musculus [8])	Amnesia reversal (Mus musculus [9])	Amnesia reversal (Mus musculus [10])	Amnesia reversal (Mus musculus [11])
C[C@H](N)Cc1ccccc1 [DEXTROAMPHETAMINE]					15%	40%				10%	
CC1CCCC(C)N1CCNC(=O)CN1C(=O)CCC1(C)C (stereo not given)							44%		22%		80%
CN1CCC[C@H]1c1cccnc1 [NICOTINE]			0%	5%	5%	0%				20%	
O=C(CN1CCCC1=O)NCCN1CCCCC1	0%	0%	45%	45%	18%	64%					
CC1CCCC(C)N1CCNC(=O)CN1CCCCC1=O (stereo not given)	60%	10%	20%								
COC(=O)[C@H]1[C@@H](OC(=O)c2ccccc2)C[C@@H]2CC[C@H]1N2C [COCAINE]			10%	15%	10%	10%				15%	
CC(C)N(C)CCNC(=O)CN1CCCC1=O							0%	21%	0%		
CC1CCC(=O)N1CC(=O)NCCCN1C(C)CCCC1C (stereo not given)							10%	0%	30%		
CC1CCCC(C)N1CCCNC(=O)CN1CCCC1=O (stereo not given)	100%	55%	50%	33%		25%					60%
CC(C)N(CCNC(=O)CN1CCCC1=O)C(C)C [PRAMIRACETAM]	18%	82%	96%	60%	0%	30%					
NC(=O)CN1CCC(c2ccccc2)C1=O (stereo not given)	33%	17%	8%								
CC1CCCC(C)N1CCNC(=O)CN1CC(c2ccccc2)CC1=O (stereo not given)				40%	0%	10%	33%	67%	44%		
CC1CCC(=O)N1CC(=O)NCCN(C(C)C)C(C)C (stereo not given)							56%	0%	0%		
CN(C)CCNC(=O)CN1CCCC1=O.Cl								50%			
CCN(CC)CCNC(=O)CN1CCCC1=O							31%	15%	46%		
CC1CCCC(C)N1CCNC(=O)CCN1CCCC1=O (stereo not given)	17%	42%	33%								
C[C@H]1CCC[C@H](C)N1CCNC(=O)CN1CCCC1=O	17%	25%		82%		45%		48%			
CC1CCC(=O)N1CC(=O)NCCN1C(C)CCCC1C (stereo not given)				67%	33%	58%	0%	55%	36%		
CC1CCCC(C)N1CCCNC(=O)CN1C(=O)CCC1(C)C (stereo not given)	50%							25%	58%		33%
